The values below come from ChEMBL document CHEMBL2331384, “Synthesis, crystal structure and antibacterial activity of new highly functionalized ionic compounds based on the imidazole nucleus” (2013).

Calls of active or inactive are those of the source. No cut-off for these calls is given here. Bounds are passed on as bounds.

Assay [1] has as its system Pseudomonas aeruginosa. Description: Antimicrobial activity against Pseudomonas aeruginosa ATCC 27853 after 1 day by agar dilution method. As to conditions: ATCC 27853, 24 h. It counts as functional. An outline of the steps: (§1)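 Inoculum was an overnight broth culture diluted to about 10^6 cell/mL. MIC (µg/mL) was determined by a standardized agar dilution technique after 1 day of exposure.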
For orientation: In agar dilution, organisms are placed on agar that contains the substance at set levels.

In assay [2] the test system is Staphylococcus aureus. Description: Antimicrobial activity against Staphylococcus aureus ATTC-25923 at 200 ug after overnight incubation by disk-diffusion method. As to conditions: for zone of inhibition at 200 µg/disc: read-out: DIZ. The format is functional. An outline of the steps:
(§2)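 Bacterial suspension spread over a Mueller–Hinton agar surface. 6 mm paper disks each loaded with 200 µg of compound dissolved in DMSO were placed on the agar. Plates were incubated overnight at 37 °C, and inhibition zone diameters were measured with a ruler in mm.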
For orientation: Agar diffusion results depend on both activity and mobility in agar.

The test system of assay [3] is Staphylococcus aureus. The assay can be described thus: Antimicrobial activity against Staphylococcus aureus ATTC-25923 after 1 day by agar dilution method. It counts as functional. As to conditions: ATTC-25923, 24 h. An outline of the steps:
as §1

Assay [4] relates to Escherichia coli. The assay can be described thus: Antimicrobial activity against Escherichia coli ATTC-25922 after 1 day by agar dilution method. As to conditions: ATTC-25922, 24 h. It counts as functional. An outline of the steps: as §1
The test system of assay [5] is Salmonella typhimurium. The assay can be described thus: Antimicrobial activity against Salmonella typhimurium ATCC 07095 at 200 ug after overnight incubation by disk-diffusion method. The format is functional, Salmonella enterica subsp. enterica serovar Typhimurium. As to conditions: for zone of inhibition at 200 µg/disc: Salmonella enterica, read-out: DIZ; for diameter of the inhibition zone (DIZ): Salmonella enterica subsp. enterica serovar Typhimurium. An outline of the steps: as §2

For assay [6], the system named is Escherichia coli. Description: Antimicrobial activity against Escherichia coli ATTC-25922 at 200 ug after overnight incubation by disk-diffusion method. It counts as functional. As to conditions: for zone of inhibition at 200 µg/disc: read-out: DIZ. An outline of the steps:
as §2

Assay [7] deals with Pseudomonas aeruginosa. The assay can be described thus: Antimicrobial activity against Pseudomonas aeruginosa ATCC 27853 at 200 ug after overnight incubation by disk-diffusion method. The format is functional. As to conditions: for zone of inhibition at 200 µg/disc: read-out: DIZ. An outline of the steps:
as §2

The test system of assay [8] is Salmonella typhimurium. The assay can be described thus: Antimicrobial activity against Salmonella typhimurium ATCC 07095 after 1 day by agar dilution method. As to conditions: Salmonella enterica, ATCC 07095, 24 h. It counts as functional, Salmonella enterica subsp. enterica serovar Typhimurium. An outline of the steps:
as §1

Assay [9] relates to Staphylococcus aureus. Description: Antimicrobial activity against Staphylococcus aureus ATTC-25923 at 100 ug after overnight incubation by disk-diffusion method. It counts as functional, organism-based.
Assay [10] concerns Escherichia coli. The assay can be described thus: Antimicrobial activity against Escherichia coli ATTC-25922 at 100 ug after overnight incubation by disk-diffusion method. The format is functional, organism-based.
The subject of assay [11] is Salmonella typhimurium. Description: Antimicrobial activity against Salmonella typhimurium ATCC 07095 at 100 ug after overnight incubation by disk-diffusion method. It counts as functional, organism-based. The following applies: Salmonella enterica subsp. enterica serovar Typhimurium.

For `Cc1n(C)c(I)c(I)[n+]1CC(=O)c1ccccc1.[Br-]`, the minimum inhibitory concentration (MIC) in the assay with Pseudomonas aeruginosa [1] was 12.5 µg/mL; against Staphylococcus aureus [3], over 250 µg/mL; against Escherichia coli [4] it was 12.5 µg/mL; against Salmonella typhimurium [8] it was 25 µg/mL. Also, the zone of inhibition at 200 µg/disc came to 15 mm in the assay with Staphylococcus aureus [2], 8 mm in the assay with Salmonella typhimurium [5], 9 mm in the assay with Escherichia coli [6] and 9 mm in the assay on Pseudomonas aeruginosa [7].

For `Cc1n(C)c([N+](=O)[O-])c[n+]1CC(=O)c1ccccc1.[Br-]`, the MIC in the assay on Pseudomonas aeruginosa [1] is over 250 µg/mL; in the assay on Staphylococcus aureus [3], over 250 µg/mL; against Escherichia coli [4], 50 µg/mL; against Salmonella typhimurium [8], 50 µg/mL. Also, the zone of inhibition at 200 µg/disc turned out to be 9 mm in the assay with Staphylococcus aureus [2], 7 mm with Salmonella typhimurium [5], 9 mm in the assay on Escherichia coli [6] and 10 mm in the assay with Pseudomonas aeruginosa [7].

Consider `Cc1n(C)c(Br)c(Br)[n+]1CC(=O)c1ccccc1.[Br-]`, for which the MIC with Pseudomonas aeruginosa [1] was 150 µg/mL; in the assay on Staphylococcus aureus [3], over 250 µg/mL; against Escherichia coli [4], 12.5 µg/mL; with Salmonella typhimurium [8], over 250 µg/mL. The zone of inhibition at 200 µg/disc was 7 mm with Staphylococcus aureus [2], 7 mm with Salmonella typhimurium [5], 9 mm with Escherichia coli [6] and 9 mm in the assay with Pseudomonas aeruginosa [7].

Regarding `CCOC(=O)C[n+]1c(Br)c(Br)n(C)c1-c1ccccc1.[Br-]`, the MIC against Pseudomonas aeruginosa [1] is 25 µg/mL; with Staphylococcus aureus [3], over 250 µg/mL; in the assay with Escherichia coli [4], 50 µg/mL; in the assay with Salmonella typhimurium [8], 25 µg/mL. Also, the zone of inhibition at 200 µg/disc with Staphylococcus aureus [2] was 9 mm; with Salmonella typhimurium [5], 7 mm; with Pseudomonas aeruginosa [7], 7 mm. In the assay with Escherichia coli [6], the “diameter of the inhibition zone (DIZ)” value is “inactive”.

In the case of `CCOC(=O)C[n+]1cn(C)c(I)c1I.[Br-]`, the minimum inhibitory concentration (MIC) came out at 6.2 µg/mL with Pseudomonas aeruginosa [1], 250 µg/mL with Staphylococcus aureus [3], 6.2 µg/mL in the assay on Escherichia coli [4] and 50 µg/mL in the assay with Salmonella typhimurium [8]. Also, the “diameter of the inhibition zone (DIZ)” value in the assay on Staphylococcus aureus [2], with Salmonella typhimurium [5] and in the assay on Escherichia coli [6] was “inactive” in each case. Moreover, the zone of inhibition at 200 µg/disc in the assay on Pseudomonas aeruginosa [7] was 9 mm.

Turning to `Cn1c(Br)c(Br)[n+](CC(=O)c2ccccc2)c1-c1ccccc1.[Br-]`, the MIC in the assay on Pseudomonas aeruginosa [1] came to 50 µg/mL; in the assay with Staphylococcus aureus [3], 250 µg/mL; against Escherichia coli [4] it was 50 µg/mL; with Salmonella typhimurium [8] it was 150 µg/mL. The zone of inhibition at 200 µg/disc in the assay on Staphylococcus aureus [2] was 12 mm; in the assay on Salmonella typhimurium [5] it was 7 mm; in the assay on Escherichia coli [6], 9 mm; in the assay on Pseudomonas aeruginosa [7], 8 mm.

`CCOC(=O)C[n+]1c(Br)c(Br)n(C)c1C.[Br-]`: the MIC is 250 µg/mL with Pseudomonas aeruginosa [1], over 250 µg/mL against Staphylococcus aureus [3], 25 µg/mL in the assay on Escherichia coli [4] and over 250 µg/mL against Salmonella typhimurium [8]. For the same molecule, the zone of inhibition at 200 µg/disc with Staphylococcus aureus [2] was 10 mm. Besides, the “diameter of the inhibition zone (DIZ)” value in the assay with Salmonella typhimurium [5], in the assay on Escherichia coli [6] and in the assay with Pseudomonas aeruginosa [7] was “inactive” each time.

As to `Cn1c[n+](CC(=O)c2ccccc2)cc1[N+](=O)[O-].[Br-]`, the MIC was 12.5 µg/mL with Pseudomonas aeruginosa [1], over 250 µg/mL with Staphylococcus aureus [3], 12.5 µg/mL against Escherichia coli [4] and 12.5 µg/mL in the assay with Salmonella typhimurium [8]. The “diameter of the inhibition zone (DIZ)” value in the assay on Staphylococcus aureus [2], in the assay with Salmonella typhimurium [5] and with Escherichia coli [6] was “inactive” throughout. In the assay on Pseudomonas aeruginosa [7], the zone of inhibition at 200 µg/disc stood at 9 mm.

With `CCOC(=O)C[n+]1c(Br)c(Br)n(C)c1CO.[Br-]`, the MIC in the assay with Pseudomonas aeruginosa [1] was 25 µg/mL; in the assay with Staphylococcus aureus [3] it was over 250 µg/mL; in the assay with Escherichia coli [4] it was 150 µg/mL; in the assay with Salmonella typhimurium [8] it was over 250 µg/mL. Further, the “diameter of the inhibition zone (DIZ)” value in the assay with Staphylococcus aureus [2] and in the assay with Salmonella typhimurium [5] was “inactive” each time. For the same molecule, the zone of inhibition at 200 µg/disc with Escherichia coli [6] and with Pseudomonas aeruginosa [7] was 7 mm throughout.

Consider `Cn1c(Br)c(Br)[n+](CC(=O)c2ccccc2)c1CO.[Br-]`, for which the MIC was 50 µg/mL with Pseudomonas aeruginosa [1], over 250 µg/mL against Staphylococcus aureus [3], 25 µg/mL with Escherichia coli [4] and over 250 µg/mL in the assay with Salmonella typhimurium [8]. Further, the zone of inhibition at 200 µg/disc is 7 mm in the assay on Staphylococcus aureus [2], 7 mm with Escherichia coli [6] and 9 mm with Pseudomonas aeruginosa [7]. Further, the “diameter of the inhibition zone (DIZ)” value in the assay on Salmonella typhimurium [5] was “inactive”.

For the molecule `Cn1c[n+](CC(=O)c2ccccc2)c(I)c1I.[Br-]`, the MIC against Pseudomonas aeruginosa [1] was determined as 25 µg/mL; against Staphylococcus aureus [3], 250 µg/mL; against Escherichia coli [4] it was 25 µg/mL; against Salmonella typhimurium [8], 12.5 µg/mL. The zone of inhibition at 200 µg/disc was 15 mm with Staphylococcus aureus [2], 9 mm in the assay with Salmonella typhimurium [5], 12 mm in the assay with Escherichia coli [6] and 8 mm with Pseudomonas aeruginosa [7].

In the case of `CCOC(=O)C[n+]1c(I)c(I)n(C)c1C.[Br-]`, the MIC in the assay with Pseudomonas aeruginosa [1] was 25 µg/mL; in the assay on Staphylococcus aureus [3] it was over 250 µg/mL; against Escherichia coli [4] it was 25 µg/mL; in the assay with Salmonella typhimurium [8] it was over 250 µg/mL. For the same molecule, the “diameter of the inhibition zone (DIZ)” value in the assay on Staphylococcus aureus [2], in the assay on Salmonella typhimurium [5] and in the assay with Escherichia coli [6] was “inactive” in each case. Also, in the assay on Pseudomonas aeruginosa [7], the zone of inhibition at 200 µg/disc was 9 mm.

Regarding SPIRAMYCIN, the values for the zone of inhibition in the assay with Staphylococcus aureus [9], in the assay with Escherichia coli [10] and in the assay on Salmonella typhimurium [11] were 22 mm, 9 mm and 9 mm, respectively.

The term MIC denotes the lowest concentration that inhibits growth of the organism. The low end stands for a more susceptible organism, the high end for a less susceptible organism.
